Data on 7 molecules can be found in ChEMBL document CHEMBL1158832, “Bioactive tetrahydrofuran lignans from Peperomia dindygulensis” (J Nat Prod, 2005).

≈ marks a conversion by molar mass, not a printed value.

By IC50 is commonly meant the midpoint of a concentration-inhibition curve. The term inhibition denotes the change of the read-out against control, counted positive when it falls.

Data set [1] has as its target T1, P-glycoprotein (ABCB1) (Homo sapiens, UniProt P08183). The experiment in a line: Inhibition of P-glycoprotein-mediated multidrug resistance in adriamycin-resistant human A2780 cells assessed as calcein accumulation at 0.25 ug/ml after 15 mins relative to control. The following applies: probe calcein, values are per cent of control. It counts as cell-based.
Data set [2] has as its system A549. The experiment in a line: Antiinflammatory activity against human A549 cells assessed as inhibition of IL-1-alpha-induced ICAM1 expression. It counts as functional, cell-based. In a few lines: (§1)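 A549 cells, 2 × 10^4/well seeded the day before, preincubated 1 h ± test compounds, then stimulated with IL-1α (1 ng/mL) or TNF-α (10 ng/mL) for 6 h. Fixed in 1% paraformaldehyde, mouse anti-human ICAM-1 then peroxidase anti-mouse IgG; o-phenylenediamine/H2O2 substrate, pH 5.3, 20 min 37 °C, A415. Expression as % of stimulated minus unstimulated absorbance.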

Data set [3] concerns the target T1, P-glycoprotein (ABCB1). Put plainly: Inhibition of P-glycoprotein-mediated multidrug resistance in adriamycin-resistant human A2780 cells assessed as calcein accumulation at 25 ug/ml after 15 mins relative to verapamil. It is filed as cell-based. Conditions: probe calcein.
Data set [4] has as its system A549. The experiment in a line: Cytotoxicity against human A549 cells after 24 hrs by MTT assay. It counts as functional, cell-based. In short, it runs like this:
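A549 cells, 2 × 10^4/well seeded the day before, exposed to test compounds 24 h; MTT 500 µg/mL pulsed for the final 4 h, formazan dissolved in 10% SDS overnight, A595. Viability as (sample − background)/(control − background) × 100.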
On the technique in general: Formazan colour is commonly taken as a measure of viable cells.

In data set [5] the target is T1, P-glycoprotein (ABCB1). The experiment in a line: Inhibition of P-glycoprotein-mediated multidrug resistance in adriamycin-resistant human A2780 cells assessed as calcein accumulation at 25 ug/ml after 15 mins relative to control. It counts as cell-based. The following applies: probe calcein, values are per cent of control.
The test system of another data set is WI-38 VA13. The experiment in a line: Cytotoxicity against human VA13 cells after 48 hrs by WST8 assay. It is filed as functional, cell-based. The following applies: WI-38 VA13, 48 h. In a few lines:
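VA-13 cells grown in RITC 80-7 with 10% FBS; ca. 5000 cells/well preincubated 24 h at 37 °C, 5% CO2, then compounds in DMSO added for 48 h. WST-8 added, formazan read at 450 nm; IC50 taken as 50% growth inhibition from viability-versus-concentration plot.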

In data set [6] the target is T1, P-glycoprotein (ABCB1). The experiment in a line: Inhibition of P-glycoprotein-mediated multidrug resistance in adriamycin-resistant human A2780 cells assessed as calcein accumulation at 2.5 ug/ml after 15 mins relative to verapamil. It is filed as cell-based. Conditions: probe calcein.
In data set [7] the target is T1, P-glycoprotein (ABCB1). The experiment in a line: Inhibition of P-glycoprotein-mediated multidrug resistance in adriamycin-resistant human A2780 cells assessed as calcein accumulation at 2.5 ug/ml after 15 mins relative to control. The following applies: probe calcein, values are per cent of control. It is filed as cell-based.
Data set [8] has as its target T1, P-glycoprotein (ABCB1). The experiment in a line: Inhibition of P-glycoprotein-mediated multidrug resistance in adriamycin-resistant human A2780 cells assessed as calcein accumulation at 0.25 ug/ml after 15 mins relative to verapamil. It is filed as cell-based. The following applies: probe calcein.
Data set [9] relates to A549. The experiment in a line: Antiinflammatory activity against human A549 cells assessed as inhibition of TNF-alpha-induced ICAM1 expression. It is filed as functional, cell-based. In short, it runs like this:
as §1

The test system of another data set is HepG2. Put plainly: Cytotoxicity against human HepG2 cells after 48 hrs by WST8 assay. It counts as functional, cell-based. Conditions: HepG2, 48 h. In short, it runs like this: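 About 5000 cells per well, preincubated 24 h at 37 °C in 5% CO2. Cells kept in D-MEM with 10% FBS and 80 µg/mL kanamycin. Samples were added in DMSO and incubated a further 48 h. WST-8 formazan was read at 450 nm, viability was plotted against concentration, and IC50 was taken as the concentration giving 50% growth inhibition.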

T1 sequence (P08183 whole entry): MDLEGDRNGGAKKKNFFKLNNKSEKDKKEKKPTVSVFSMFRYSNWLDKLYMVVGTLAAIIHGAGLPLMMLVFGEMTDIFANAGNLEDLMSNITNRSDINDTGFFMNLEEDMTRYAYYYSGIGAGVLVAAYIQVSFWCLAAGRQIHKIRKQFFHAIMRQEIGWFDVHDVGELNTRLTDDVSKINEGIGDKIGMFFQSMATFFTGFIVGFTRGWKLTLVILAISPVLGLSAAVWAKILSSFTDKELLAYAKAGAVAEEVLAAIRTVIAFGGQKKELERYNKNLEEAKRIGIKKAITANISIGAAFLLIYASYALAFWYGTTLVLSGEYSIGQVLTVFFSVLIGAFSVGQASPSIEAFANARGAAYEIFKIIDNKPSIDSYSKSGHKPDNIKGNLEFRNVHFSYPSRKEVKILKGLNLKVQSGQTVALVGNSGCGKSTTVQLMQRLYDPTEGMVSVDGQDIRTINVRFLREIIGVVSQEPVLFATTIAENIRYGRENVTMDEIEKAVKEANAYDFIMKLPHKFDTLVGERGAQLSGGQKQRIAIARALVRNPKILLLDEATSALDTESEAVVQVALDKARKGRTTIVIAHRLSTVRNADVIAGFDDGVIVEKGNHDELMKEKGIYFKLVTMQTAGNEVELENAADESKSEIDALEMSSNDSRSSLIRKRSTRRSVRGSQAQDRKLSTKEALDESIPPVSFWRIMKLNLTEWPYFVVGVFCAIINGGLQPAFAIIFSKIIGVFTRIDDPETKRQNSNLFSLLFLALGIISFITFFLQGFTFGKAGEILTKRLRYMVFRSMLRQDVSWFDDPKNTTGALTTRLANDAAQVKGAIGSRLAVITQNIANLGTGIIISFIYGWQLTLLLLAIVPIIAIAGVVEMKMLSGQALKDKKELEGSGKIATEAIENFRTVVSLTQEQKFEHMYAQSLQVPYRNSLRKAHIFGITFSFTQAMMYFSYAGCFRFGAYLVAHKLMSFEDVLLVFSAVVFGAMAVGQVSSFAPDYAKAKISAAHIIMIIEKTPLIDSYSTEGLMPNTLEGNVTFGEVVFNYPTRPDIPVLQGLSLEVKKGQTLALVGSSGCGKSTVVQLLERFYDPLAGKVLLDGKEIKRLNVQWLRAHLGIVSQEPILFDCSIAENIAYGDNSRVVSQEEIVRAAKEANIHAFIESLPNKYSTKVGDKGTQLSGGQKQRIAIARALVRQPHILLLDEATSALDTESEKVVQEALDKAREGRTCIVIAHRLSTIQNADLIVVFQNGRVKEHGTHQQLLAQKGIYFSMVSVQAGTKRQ

In the case of `COc1cc([C@@H]2O[C@H](c3cc(OC)c4c(c3)OCO4)[C@@H](COC(C)=O)[C@@H]2COC(C)=O)cc(OC)c1O`, the response, % of control at 0.25 h, 0.25 ug/ml at P-glycoprotein (ABCB1) [1] was 88%. The IC50 in the data set with A549 [2] stood at 84.4 µM; with WI-38 VA13, 47.4 µg/mL (≈ 91.4 µM); with A549 [9], 38.6 µM. For the same molecule, the inhibition at 0.25 h, 25 ug/ml on P-glycoprotein (ABCB1) [3] is 78%. The Activity entry with A549 [4] is “Not toxic”. Further, the response, % of control at 0.25 h, 25 ug/ml on P-glycoprotein (ABCB1) [5] was 101%. In addition, the inhibition at 0.25 h, 2.5 ug/ml at P-glycoprotein (ABCB1) [6] was 99%. Further, the response, % of control at 0.25 h, 2.5 ug/ml on P-glycoprotein (ABCB1) [7] is 95%. In addition, the inhibition at 0.25 h, 0.25 ug/ml at P-glycoprotein (ABCB1) [8] was 100%.
`COc1cc([C@H]2O[C@H](c3cc(OC)c4c(c3)OCO4)[C@@H](COC(C)=O)[C@@H]2CO)cc2c1OCO2` yielded an IC50 in the data set on WI-38 VA13 of 36.2 µg/mL (≈ 76.3 µM).
Same read-out and setting: the same measure for `COc1ccc(-c2cc(=O)c3c(O)cc(OC)cc3o2)cc1` [APIGENIN DIMETHYLETHER]: 38.9 µg/mL (≈ 130 µM).
Consider `COc1cc([C@H]2O[C@@H](c3cc(OC)c4c(c3)OCO4)[C@@H](COC(C)=O)[C@@H]2CO)cc2c1OCO2`, for which the response, % of control at 0.25 h, 0.25 ug/ml at P-glycoprotein (ABCB1) [1] was 76%. Further, the inhibition at 0.25 h, 25 ug/ml at P-glycoprotein (ABCB1) [3] was 72%. Further, the response, % of control at 0.25 h, 25 ug/ml on P-glycoprotein (ABCB1) [5] is 94%. For the same molecule, on P-glycoprotein (ABCB1) [6], the inhibition at 0.25 h, 2.5 ug/ml was 89%. In addition, the response, % of control at 0.25 h, 2.5 ug/ml at P-glycoprotein (ABCB1) [7] was 85%. Also, the inhibition at 0.25 h, 0.25 ug/ml on P-glycoprotein (ABCB1) [8] was 86%.
The molecule `O=C1CCCC(=O)C1C(=O)CCc1ccccc1` yielded an IC50 in the data set with WI-38 VA13 of 40.5 µg/mL (≈ 166 µM).
For the molecule `CC(C)[C@@H](C)/C=C/[C@@H](C)[C@H]1CC[C@H]2[C@@]3(O)C=C[C@@]4(O)C[C@@H](O)CC[C@]4(C)[C@H]3CC[C@]12C`, on P-glycoprotein (ABCB1) [1], the response, % of control at 0.25 h, 0.25 ug/ml was 97%. Besides, the inhibition at 0.25 h, 25 ug/ml at P-glycoprotein (ABCB1) [3] is 73%. In addition, the response, % of control at 0.25 h, 25 ug/ml at P-glycoprotein (ABCB1) [5] was 95%. Further, the values for the IC50 with WI-38 VA13 and in the data set on HepG2 were 48.1 µg/mL (≈ 112 µM) and 47.9 µg/mL (≈ 111 µM), respectively. Further, the inhibition at 0.25 h, 2.5 ug/ml at P-glycoprotein (ABCB1) [6] is 111%. Moreover, at P-glycoprotein (ABCB1) [7], the response, % of control at 0.25 h, 2.5 ug/ml was 106%. For the same molecule, on P-glycoprotein (ABCB1) [8], the inhibition at 0.25 h, 0.25 ug/ml is 109%.
With `COc1cc([C@@H]2O[C@H](c3cc(OC)c4c(c3)OCO4)[C@@H](COC(C)=O)[C@@H]2CO)cc(OC)c1OC`, at P-glycoprotein (ABCB1) [1], the response, % of control at 0.25 h, 0.25 ug/ml is 97%. Also, the 50% inhibitory concentration (IC50) with A549 [2] amounted to 189 µM; in the data set on A549 [9], 105 µM. Further, the inhibition at 0.25 h, 25 ug/ml on P-glycoprotein (ABCB1) [3] is 107%. Further, the Activity result with A549 [4] is “Not toxic”. The response, % of control at 0.25 h, 25 ug/ml at P-glycoprotein (ABCB1) [5] is 138%. Further, at P-glycoprotein (ABCB1) [6], the inhibition at 0.25 h, 2.5 ug/ml was 110%. The response, % of control at 0.25 h, 2.5 ug/ml at P-glycoprotein (ABCB1) [7] is 105%. For the same molecule, the inhibition at 0.25 h, 0.25 ug/ml on P-glycoprotein (ABCB1) [8] was 110%.
